Tests used:
[1] = Stability in human liver microsomes assessed as parent compound remaining measured after 10 mins; format: ADME, Microsome; conditions: liver microsomes, read-out: Stability
[2] = Stability in rat liver microsomes assessed as parent compound remaining measured after 10 mins; format: ADME, Microsome; conditions: read-out: Stability
[3] = Clearance in rat at 2 mg/kg, po or 0.5 mg/kg, iv administered as infusion for 10 mins; format: ADME, organism-based; conditions: in vivo
[4] = Half life in rat at 2 mg/kg, po or 0.5 mg/kg, iv administered as infusion for 10 mins; format: ADME, organism-based; conditions: in vivo
[5] = Oral bioavailability in rat at 2 mg/kg; format: ADME, organism-based; conditions: in vivo
Procedure, shortened: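 Rat dosing: iv 0.5 mpk as a 10 min infusion in 25/75 propylene glycol/PEG400 at 2 ml/kg. po 2 mpk in 5/5/90 EtOH/TPGS/PEG300 at 5 mL/kg.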

[6] = target: T1, Proteinase-activated receptor 4 (Homo sapiens) (UniProt Q96RI0); assay: Displacement of [3H]BMS-986120 from His-tagged human PAR4 expressed in HEK293 cell membranes assessed as association rate constant
T1 sequence (whole entry): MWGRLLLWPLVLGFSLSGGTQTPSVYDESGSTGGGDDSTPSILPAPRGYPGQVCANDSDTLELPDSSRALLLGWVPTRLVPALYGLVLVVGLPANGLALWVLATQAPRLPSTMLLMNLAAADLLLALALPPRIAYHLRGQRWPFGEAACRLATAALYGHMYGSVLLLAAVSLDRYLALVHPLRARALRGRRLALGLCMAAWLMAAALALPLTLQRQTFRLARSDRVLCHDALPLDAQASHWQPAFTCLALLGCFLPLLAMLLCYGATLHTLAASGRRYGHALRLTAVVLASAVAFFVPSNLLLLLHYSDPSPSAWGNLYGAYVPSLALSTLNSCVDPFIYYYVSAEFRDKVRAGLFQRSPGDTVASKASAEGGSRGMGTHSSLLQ
Procedure, shortened: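 HEK293 membranes expressing PAR4. Association kinetics measured; values are mean ± standard deviation, n = 3.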

[7] = target: T1, Proteinase-activated receptor 4 (Homo sapiens); assay: Displacement of [3H]BMS-986120 from His-tagged human PAR4 expressed in HEK293 cell membranes assessed as dissociation rate constant measured after 2 hrs
[8] = Half life in mouse liver microsomes; format: ADME, Microsome
[9] = Half life in dog liver microsomes; format: ADME, Canis lupus familiaris, Microsome
[10] = Half life in monkey liver microsomes; format: ADME, Macaca mulatta, Microsome; conditions: rhesus monkey
[11] = target: CYP450 (isoform not stated) (Homo sapiens, UniProt P04798+P05177+P05181+P08684+P10632+P10635+P11509+P11712+P13584+P20813+P20815+P20853+P24462+P24903+P33260+P33261+P51589+P78329+P98187+Q02928+Q08477+Q16678+Q16696+Q5TCH4+Q6VVX0+Q7Z449+Q8TAV3+Q96SQ9+Q9HB55); assay: Inhibition of CYP450 in human liver microsomes; format: ADME
[12] = target: T2, Nuclear receptor subfamily 1 group I member 2 (Homo sapiens, UniProt O75469); assay: Activation of human PXR; format: ADME
T2 sequence (O75469 whole entry): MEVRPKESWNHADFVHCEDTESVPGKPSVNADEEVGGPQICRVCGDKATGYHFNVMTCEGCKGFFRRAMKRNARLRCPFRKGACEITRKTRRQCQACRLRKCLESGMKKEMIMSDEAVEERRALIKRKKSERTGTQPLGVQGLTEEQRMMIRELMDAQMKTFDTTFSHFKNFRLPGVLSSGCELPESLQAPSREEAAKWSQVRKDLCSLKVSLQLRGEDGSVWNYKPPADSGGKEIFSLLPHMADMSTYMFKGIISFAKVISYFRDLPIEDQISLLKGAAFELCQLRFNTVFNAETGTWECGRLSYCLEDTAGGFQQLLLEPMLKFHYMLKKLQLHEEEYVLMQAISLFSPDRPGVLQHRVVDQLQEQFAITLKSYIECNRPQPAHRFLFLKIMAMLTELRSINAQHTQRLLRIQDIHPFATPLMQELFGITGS

hERG (KCNH2) = hERG (KCNH2) (Homo sapiens, UniProt Q12809); assay: Inhibition of human ERG at 10 uM by patch clamp method
Chain of hERG (KCNH2) (Q12809 whole entry): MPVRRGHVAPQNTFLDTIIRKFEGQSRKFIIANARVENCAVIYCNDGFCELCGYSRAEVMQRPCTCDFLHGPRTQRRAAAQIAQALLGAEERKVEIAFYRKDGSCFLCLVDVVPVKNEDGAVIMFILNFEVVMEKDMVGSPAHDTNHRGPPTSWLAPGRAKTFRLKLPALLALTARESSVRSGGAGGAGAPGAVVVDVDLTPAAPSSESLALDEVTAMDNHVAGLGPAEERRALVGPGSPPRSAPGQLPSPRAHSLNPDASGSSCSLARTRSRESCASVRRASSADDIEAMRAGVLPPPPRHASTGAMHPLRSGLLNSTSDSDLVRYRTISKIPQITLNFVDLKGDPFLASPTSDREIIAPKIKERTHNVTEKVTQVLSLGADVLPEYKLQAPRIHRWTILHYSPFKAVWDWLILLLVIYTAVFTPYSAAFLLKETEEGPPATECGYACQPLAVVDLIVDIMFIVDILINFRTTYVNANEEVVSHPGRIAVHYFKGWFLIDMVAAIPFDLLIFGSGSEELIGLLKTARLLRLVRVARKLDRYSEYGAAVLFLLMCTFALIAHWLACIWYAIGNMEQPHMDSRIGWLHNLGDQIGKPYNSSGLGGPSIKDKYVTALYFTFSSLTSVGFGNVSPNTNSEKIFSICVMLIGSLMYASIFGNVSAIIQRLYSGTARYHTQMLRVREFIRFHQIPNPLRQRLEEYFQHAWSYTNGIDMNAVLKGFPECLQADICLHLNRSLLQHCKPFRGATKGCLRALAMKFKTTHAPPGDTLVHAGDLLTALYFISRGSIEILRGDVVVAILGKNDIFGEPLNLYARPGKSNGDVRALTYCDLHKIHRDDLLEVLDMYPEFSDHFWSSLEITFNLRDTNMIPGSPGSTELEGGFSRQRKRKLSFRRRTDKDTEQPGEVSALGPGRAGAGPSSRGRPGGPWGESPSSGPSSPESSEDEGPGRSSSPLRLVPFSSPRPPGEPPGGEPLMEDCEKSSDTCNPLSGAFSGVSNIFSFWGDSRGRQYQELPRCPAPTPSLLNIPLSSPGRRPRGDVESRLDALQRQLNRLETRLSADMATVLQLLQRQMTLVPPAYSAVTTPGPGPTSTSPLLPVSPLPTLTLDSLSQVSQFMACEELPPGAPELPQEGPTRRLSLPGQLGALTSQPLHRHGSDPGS

[13] = Protein binding in human plasma; format: ADME, cell-free; conditions: read-out: PPB (converted)
[14] = Protein binding in rat plasma; format: ADME, cell-free; conditions: read-out: PPB (converted)
[15] = Protein binding in mouse plasma; format: ADME, cell-free; conditions: read-out: PPB (converted)
[16] = Protein binding in dog plasma; format: ADME, cell-free, Canis lupus familiaris; conditions: read-out: PPB
[17] = Protein binding in monkey plasma; format: ADME, cell-free, Macaca mulatta; conditions: rhesus monkey, read-out: PPB
[18] = target: T3, Proteinase-activated receptor 1 (Homo sapiens, UniProt P25116); assay: Antagonist activity at PAR1 in human platelet rich plasma assessed as inhibition of SFFLRR-induced platelet aggregation preincubated for 5 mins followed by SFFLRR addition
T3 sequence (P25116 whole entry): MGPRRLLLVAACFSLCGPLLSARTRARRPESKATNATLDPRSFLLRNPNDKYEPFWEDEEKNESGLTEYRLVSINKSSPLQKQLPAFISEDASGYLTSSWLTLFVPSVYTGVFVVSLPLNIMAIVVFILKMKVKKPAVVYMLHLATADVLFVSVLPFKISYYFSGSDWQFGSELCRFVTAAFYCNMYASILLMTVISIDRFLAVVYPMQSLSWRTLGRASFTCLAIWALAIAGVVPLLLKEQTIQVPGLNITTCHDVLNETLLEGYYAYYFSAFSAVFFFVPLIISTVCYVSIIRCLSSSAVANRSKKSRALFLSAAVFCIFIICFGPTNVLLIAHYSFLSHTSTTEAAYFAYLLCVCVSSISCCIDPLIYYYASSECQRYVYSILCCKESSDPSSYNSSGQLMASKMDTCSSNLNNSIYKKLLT

[19] = Clearance in dog at 2 mg/kg, po or 0.5 mg/kg, iv administered as infusion for 10 mins; format: ADME, organism-based, Canis lupus familiaris; conditions: in vivo
Procedure, shortened: (§1)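 Dog and monkey dosing: iv 0.5 mpk as a 10 min infusion in PEG400 at 0.8 ml/kg. po 2 mpk in 40/60 TPGS/PEG400 at 0.5 mL/kg.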

[20] = Half life in dog at 2 mg/kg, po or 0.5 mg/kg, iv administered as infusion for 10 mins; format: ADME, organism-based, Canis lupus familiaris; conditions: in vivo; procedure, shortened: as §1
[21] = Oral bioavailability in dog at 2 mg/kg; format: ADME, organism-based, Canis lupus familiaris; conditions: in vivo; procedure, shortened: as §1
[22] = Clearance in monkey at 2 mg/kg, po or 0.5 mg/kg, iv administered as infusion for 10 mins; format: ADME, organism-based, Macaca mulatta; conditions: rhesus monkey, in vivo; procedure, shortened: as §1
[23] = Half life in monkey at 2 mg/kg, po or 0.5 mg/kg, iv administered as infusion for 10 mins; format: ADME, organism-based, Macaca mulatta; conditions: rhesus monkey, in vivo; procedure, shortened: as §1
[24] = Oral bioavailability in monkey at 2 mg/kg; format: ADME, organism-based, Macaca mulatta; conditions: rhesus monkey, in vivo; procedure, shortened: as §1
Cynomolgus monkey [25] = assay: Antithrombotic activity in cynomolgus monkey electrolytic carotid artery thrombosis assessed as reduction in thrombus weight administered via oral gavage measured after 1.5 hrs; format: functional, organism-based; conditions: Macaca fascicularis
Procedure, shortened: (§2)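 Monkeys retired from earlier studies after a washout of at least 4 weeks, randomized to vehicle (n=8) or 0.4, 2 or 10 mg/kg (n=7 each). Dosed by oral gavage in 40/60 w/w TPGS/PEG400 at 2 ml/kg. Anesthetized and surgically prepared 1.5 h post-dose. Thrombosis and bleeding time measured in the same animal.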

Cynomolgus monkey [26] = assay: Antithrombotic activity in cynomolgus monkey electrolytic carotid artery thrombosis assessed as reduction in thrombus weight at 0.4 mg/kg, po administered via gavage measured after 1.5 hrs relative to control; format: functional, Macaca fascicularis; parameters: scale not given: the % may be the effect or the level left; procedure, shortened: as §2
Cynomolgus monkey [27] = assay: Antithrombotic activity in cynomolgus monkey electrolytic carotid artery thrombosis assessed as reduction in thrombus weight at 2 mg/kg, po administered via gavage measured after 1.5 hrs relative to control; format: functional, Macaca fascicularis; parameters: scale not given: the % may be the effect or the level left; procedure, shortened: as §2
Cynomolgus monkey [28] = assay: Antithrombotic activity in cynomolgus monkey electrolytic carotid artery thrombosis assessed as reduction in thrombus weight at 10 mg/kg, po administered via gavage measured after 1.5 hrs relative to control; format: functional, Macaca fascicularis; parameters: scale not given: the % may be the effect or the level left; procedure, shortened: as §2
[29] = Toxicity in cynomolgus monkey assessed as prolongation of kidney bleeding time at 10 mg/kg, po administered via gavage measured up to 20 mins; format: organism-based, Macaca fascicularis; conditions: in vivo
Procedure, shortened: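 Oral gavage at 10 mg/kg or vehicle (40/60 w/w TPGS/PEG400, 2 ml/kg) to monkeys, anesthetized 1.5 h later. Bleeding time taken by renal cortex incision: time until bleeding stopped with no re-bleeding for 30 s, monitored up to 20 min, done in triplicate.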

COc1cc(OCc2cccc(OCc3ccccc3)c2)c2cc(-c3cn4nc(OC)sc4n3)oc2c1
remaining at 10 min [1]: 85% | remaining at 10 min [2]: 76% | clearance [3]: 10 mL/min/kg | half-life [4]: 6.9 h | bioavailability [5]: 11% | K [6]: 66700 M⁻¹ s⁻¹ | K [7]: 0.013 min⁻¹ | half-life [8]: 2 h | half-life [9]: 1.67 h | half-life [10]: 0.8 h | IC50 [11]: > 40 µM | EC50 [12]: > 50 µM | inhibition at 10 µM (hERG (KCNH2)): ≤ 10% | fraction unbound [13]: 0.004 | fraction unbound [14]: 0.002 | fraction unbound [15]: 0.005 | fraction unbound [16]: ≤ 0.002 | fraction unbound [17]: < 0.002 | IC50 [18]: > 30 µM | clearance [19]: 1.6 mL/min/kg | half-life [20]: 7 h | bioavailability [21]: 26% | clearance [22]: 5.2 mL/min/kg | half-life [23]: 6.2 h | bioavailability [24]: 11% | Activity (Cynomolgus monkey [25]): Dose-dependent effect | Activity (Cynomolgus monkey [26]): 9% | Activity (Cynomolgus monkey [27]): 38% | Activity (Cynomolgus monkey [28]): 38% | Activity [29]: Non-Toxic

From ChEMBL document CHEMBL4406800, “Discovery of Potent Protease-Activated Receptor 4 Antagonists with in Vivo Antithrombotic Efficacy” (J Med Chem, 2019)
